Source: PubChem BioAssay (NMMLSC)
Most compounds without a hit are left out; they make up all but 0.9% or so of the library.
ABCG2 block – inhibitors of human ABCG2 transporter, ABCB1 counter-screen; hit rate 0.1% among 190,000; IgMXP3 cells, JC-1 efflux, flow cytometry; inhibition, % at 6.6 µM; Q9UNQ0;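 active = inhibition above 80%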;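 note: 0% = DMSO and 100% = nicardipine control wells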
Target sequence (Q9UNQ0 whole entry, looked up): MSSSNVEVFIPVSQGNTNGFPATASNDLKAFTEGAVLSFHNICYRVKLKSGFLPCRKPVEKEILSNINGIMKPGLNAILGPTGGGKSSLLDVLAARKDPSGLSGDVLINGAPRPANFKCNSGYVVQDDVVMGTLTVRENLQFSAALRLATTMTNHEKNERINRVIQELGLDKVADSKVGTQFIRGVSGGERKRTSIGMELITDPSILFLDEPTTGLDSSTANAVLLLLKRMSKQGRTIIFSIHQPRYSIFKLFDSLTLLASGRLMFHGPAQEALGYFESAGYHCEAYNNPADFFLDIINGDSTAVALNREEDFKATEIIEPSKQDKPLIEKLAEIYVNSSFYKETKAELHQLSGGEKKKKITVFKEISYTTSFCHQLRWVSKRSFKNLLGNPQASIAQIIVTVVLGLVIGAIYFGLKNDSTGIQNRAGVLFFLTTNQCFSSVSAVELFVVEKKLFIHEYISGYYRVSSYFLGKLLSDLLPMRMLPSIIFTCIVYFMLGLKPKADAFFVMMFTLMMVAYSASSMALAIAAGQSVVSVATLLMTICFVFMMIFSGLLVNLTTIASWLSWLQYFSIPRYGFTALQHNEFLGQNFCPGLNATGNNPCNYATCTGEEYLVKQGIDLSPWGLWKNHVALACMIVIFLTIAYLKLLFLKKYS
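System: two drug-resistant human cell lines, ABCG2 and ABCB1; controls: nicardipine high and DMSO low controls; times: 10 min exposure at 25 °C with rotation, no wash; detection: flow cytometry of retained JC-1 fluorescence; read-out basis: percent efflux inhibition, scaled nicardipine 100% to DMSO 0%; doses: one concentration, 6.6 µM final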
RGS8-Gao reg – regulators of human RGS8-Galphao interaction. response (percent of control binding), % at 10 µM. hit rate 0.34% among 220,000. P09471. multiplexed bead flow cytometry, RGS8-Galphao binding; actives lie on both sides. AID 1423; in the data active = response below about 60% or above about 140%; inactive = in between;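 note: Galphao activated as the GDP aluminium fluoride complex binding bead-coupled RGS8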
RGS16-Gao – modulates binding between human RGS16 and Galphao; bead-based flow cytometry RGS16-Galphao binding, fluorescence; actives lie on both sides; hit rate 0.38% among 220,000; binding response (% of control), % at 10 µM; O15492+P09471;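 note: Galphao activated by GDP with aluminum fluoride before binding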
RGS4-Gao reg – modulates binding of RGS4 to human Galphao; P09471; Multiplexed bead flow cytometry; actives lie on both sides; binding response (% of control), % at 10 µM; hit rate 0.33% among 220,000; AID 1415; in the data active = binding response below about 49% or above about 150%; inactive = in between;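 note: fluorescent Galphao activated with aluminum fluoride binding bead-coupled RGS4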
RGS7-Gao reg – modulates binding of RGS7 to human Galphao; Multiplexed bead flow cytometry; actives lie on both sides; binding response (% of control), % at 10 µM; hit rate 0.35% among 220,000; in the data active = binding response below about 49% or above about 150%; inconclusive = no clear call, values can overlap the other calls; inactive = in between;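 note: fluorescent Galphao held in activated GDP-AlF4 state binding bead-coupled RGS7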
ABCB1 inh – human ABCB1 inhibition, ABCG2 as counter-screen. P08183. CCRF-Adr cells, JC-1 efflux, flow cytometry. inhibition, % at 6.6 µM. hit rate 0.067% among 190,000; in the data active = inhibition above about 40%;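 note: 0% = vehicle and 100% = reference inhibitor; higher value means more JC-1 retained so stronger ABCB1 efflux block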
RGS4-Gao HTS – modulates binding between human RGS4 and Galphao | shares compounds with RGS16-Gao | multiplexed bead flow cytometry, RGS–Galpha-o binding | RGS4–Galpha-o binding response, % at 10 µM | hit rate 99% among 1,600;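 note: fluorescently labeled Galpha-o bound to GDP with aluminium fluoride binding biotinylated RGS beads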
Avidin counter – biotin-avidin bead binding disruption counter-screen. shares compounds with RGS16-Gao. 1,700 tested, under 10 active. streptavidin beads, fluorescein-biotin binding, flow cytometry. inhibition, % at 10 µM;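 active = inhibition above 50%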;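 note: median green fluorescence of gated singlet beads compared with DMSO control wells; 0% = DMSO wells and 100% = complete loss of bead fluorescence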
RGS8-Gao confirm – confirmation of regulators of human RGS8-Galphao interaction; shares compounds with RGS16-Gao; bead-based flow cytometry RGS8-Galphao binding, fluorescence; actives lie on both sides; binding response (% of control), % at 10 µM; hit rate 3% among 1,700; in the data active = binding response below about 72% or above about 130%; inactive = in between;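 note: Galphao activated as GDP AlF4 complex before binding bead RGS8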
RGS7-Gao confirm – confirmation of regulators of human RGS7-Galphao interaction | shares compounds with RGS16-Gao | bead-based flow cytometry RGS7-Galphao binding; actives lie on both sides | response (percent of control binding), % at 10 µM | hit rate 7.8% among 1,700 | AID 1837; in the data active = response below about 75% or above about 130%; inactive = in between;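 note: fluorescent Galphao activated with GDP and aluminum fluoride binding bead-coupled RGS7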
RGS16-Gao conf – RGS16-Galphao interaction regulation, single point confirmation | bead-based flow cytometry, RGS16-Galphao binding; actives lie on both sides | AID 1838 | shares compounds with RGS16-Gao | response (% of control binding), % at 10 µM | hit rate 4% among 1,700; in the data active = response below about 74% or above about 130%; inactive = in between;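 note: Galphao activated as the GDP aluminium fluoride complex binding bead-coupled RGS16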
RGS4-Gao confirm – confirmation of regulators of human RGS4-Galphao interaction; shares compounds with RGS16-Gao; RGS4-Galphao binding, multiplexed bead flow cytometry; actives lie on both sides; binding response (% of control), % at 10 µM; hit rate 4% among 1,700; AID 1840; in the data active = binding response below about 74% or above about 130%; inactive = in between
RGS19-Gao conf – RGS19-Galphao interaction regulation, single point confirmation. shares compounds with RGS16-Gao. bead-based flow cytometry RGS19-Galphao binding; actives lie on both sides. response (percent of control binding), % at 10 µM. hit rate 5% among 1,700; in the data active = response below about 50% or above about 160%; inactive = in between;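 note: 100% = no compound control and 0% = blank background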
* marks the source's active call; other numbers are inactive results; ? = inconclusive; / = no result given; [ ] = another dose, or the depositor's remark. Unless noted, the rule behind the calls is not given here.

SMILES	ABCG2 block	RGS8-Gao reg	RGS16-Gao	RGS4-Gao reg	RGS7-Gao reg	ABCB1 inh	RGS4-Gao HTS	Avidin counter	RGS8-Gao confirm	RGS7-Gao confirm	RGS16-Gao conf	RGS4-Gao confirm	RGS19-Gao conf
Cc1ccc(-n2c(SCC(=O)NCCN3C(=O)CSC3=O)nnc2-c2ccccc2)cc1C	25	105	117	104	104	1	/	/	/	/	/	/	/
O=C(C1CCN(S(=O)(=O)c2ccc(F)cc2)CC1)N1CCOCC1	0	95	100	115	168*[activator]	0	115*	0	104	104	104	105	100
C=CCn1c(C(CC)CC)nc2ccccc21	/	102	97	94	?	/	/	/	/	/	/	/	/
Cc1nc2c3ccccc3nc(NNC(=O)CCC(=O)NC(C)C)n2n1	9	71	4.1*	89	83	0	89*	1	101	97	99	98	97
CN1CCN(C(CNS(=O)(=O)c2ccc(Cl)cc2)c2cccnc2)CC1 (configuration not stated)	-1	111	164	110	157*[activator]	1	110*	-1	98	94	97	95	90
CN(C)c1nc(N)nc(N(c2ccccc2)c2ccccc2)n1	0	100	98	101	100	0	/	/	/	/	/	/	/
COc1ccc(C(=S)N2CCOCC2)cc1OC(=O)c1cc([N+](=O)[O-])c(C)c([N+](=O)[O-])c1	1	101	104	100	107	1	/	/	/	/	/	/	/
CCc1c(C(=O)Nc2ccccc2)c(C)[nH]c(=S)c1C#N	-3	69	-59*	99	102	-1	99*	2	81	130*[activator]	79	100	84
CC(C)N1CCN(Cc2ccsc2)CC1CCO (configuration not stated)	2	105	106	99	99	1	/	/	/	/	/	/	/
CC(C)(O)C1=NOC(c2ccccc2)C1 (configuration not stated)	0	99	114	133	338*[activator]	0	133*	0	103	102	102	103	109
Cc1cc(C)cc(OCC(=O)OCC(=O)Nc2c(C)n(C)n(-c3ccccc3)c2=O)c1	-1	139	145	145	153*[activator]	0	145*	1	103	100	101	102	98
Cc1nnsc1C(=O)NNC(=O)Nc1ccccc1	10	100	99	100	97	2	/	/	/	/	/	/	/
CC(CCc1ccccc1)NC(=O)C1CCN(S(=O)(=O)N2CCOCC2)CC1 (configuration not stated)	0	160*[activator]	165	180*[activator]	167*[activator]	0	/	2	101	97	100	100	99
COc1ccc(CNC(=O)C2CSC(c3ccc(OC)cc3)N2C(C)=O)cc1 (configuration not stated)	1	70	82	106	217*[activator]	1	106*	-2	103	104	103	103	106
Cc1ccc(S(=O)(=O)NC(=O)Nc2ncc3c(n2)CC(c2ccco2)CC3=O)cc1 (configuration not stated)	3	63	14*	79	77	-1	79*	0	102	107	102	103	93
O=c1c2ccccc2sn1-c1ccc(S(=O)(=O)N2CCCC2)cc1	-11	31*	-3.0*	92	89	-4	92*	1	59*	85	40*	91	8.6*
CCOc1ccc(-c2nn(-c3ccccc3)cc2/C=C2\SC(N)=NC2=O)cc1C	-1	12*	1.8*	22*	16*	0	/	3	102	101	103	101	103
COc1ccc(-n2c3c(cc(C(=O)NNc4ccccc4C)c2=O)C(=O)CC(C)(C)C3)cc1	-1	93	86	84	92	0	/	/	/	/	/	/	/
Cc1cc(NC(=O)CN2C(=O)NC(C)(c3ccc(Cl)cc3)C2=O)no1 (configuration not stated)	-1	94	93	95	89	0	/	/	/	/	/	/	/
N=C(N)N1CCN(Cc2ccccc2)CC1	3	102	98	102	103	1	/	/	/	/	/	/	/
COC(=O)C(NC(C)=O)(Nc1nc2ccc(C)cc2s1)C(F)(F)F (configuration not stated)	5	102	103	102	108	1	/	/	/	/	/	/	/
Cc1noc(C)c1CSc1ncnc2sc(C)c(C)c12	17	104	/	102	/	1	/	-1	102	98	102	103	96
COc1ccccc1NC(=O)C1=C(C)NC(=O)NC1c1cc(C)cs1 (configuration not stated)	0	167*[activator]	165	202*[activator]	189*[activator]	0	/	2	99	95	96	99	88
O=c1oc2ccccc2c(N2CCCC2)c1[N+](=O)[O-]	0	161*[activator]	180*[activator]	157*[activator]	157*[activator]	0	/	-1	93	84	87	89	75
Cc1cc(NC(=O)C(=O)c2cn(C)c3ccccc23)no1	29	104	106	110	165*[activator]	0	110*	-1	109	102	108	105	101
SMILES	ABCG2 block	RGS8-Gao reg	RGS16-Gao	RGS4-Gao reg	RGS7-Gao reg	ABCB1 inh	RGS4-Gao HTS	Avidin counter	RGS8-Gao confirm	RGS7-Gao confirm	RGS16-Gao conf	RGS4-Gao confirm	RGS19-Gao conf
COc1ccc(-n2c3c(cc(C(=O)NNc4ccccc4)c2=O)C(=O)CC(C)(C)C3)cc1	0	59*	43	47*	47*	0	/	-3	95	87	93	90	69
CCCCc1ccc(NC(=S)NCCN2CCOCC2)cc1	2	97	93	96	100	1	/	/	/	/	/	/	/
CC(/C=C1\SC(=S)N(CCCC(=O)Nc2ccc(C(=O)O)cc2)C1=O)=C\c1ccccc1	-2	98	101	102	99	-1	/	/	/	/	/	/	/
CCN(c1ccccc1)c1nc2ccsc2c(=O)s1	0	105	95	108	100	0	/	/	/	/	/	/	/
CSC1=NC(C(Cl)(Cl)Cl)N=C(c2ccccc2)N1 (configuration not stated)	3	101	101	101	?	1	/	/	/	/	/	/	/
Clc1ccc(/C=N/Nc2ncnc3nc[nH]c23)cc1	/	101	100	96	?	/	/	/	/	/	/	/	/
O=C(Nc1cccc(O)c1)c1noc2c1CCCCC2	1	/	/	/	/	0	/	1	107	106	110	103	103
Cc1noc(C)c1C(=O)N1CCC(C(=O)c2ccccc2)CC1	/	100	98	96	?	/	/	/	/	/	/	/	/
